Reference: ChEMBL document CHEMBL4138221, “Discovery, optimization and biological evaluation for novel c-Met kinase inhibitors” (Eur J Med Chem, 2018)
Values belong to the molecule of their own block, whether it stands above or below them.

Key:
MCF7 [1] = assay: Antiproliferative activity against human MCF7 cells after 72 hrs by Alamarblue assay relative to control; conditions: MCF7, 72 h
COLO 205 = assay: Antiproliferative activity against human COLO205 cells after 72 hrs by Alamarblue assay; format: functional, cell-based; conditions: COLO 205, 72 h
Summary of the method: (§1)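 Cells were seeded in medium with 10% FBS at 37 °C and 5% CO2. After 24 h the medium was switched to serum-free medium containing 0.04% BSA, and cells were exposed to compound for 72 h. AlamarBlue was then added for 1–4 h at 37 °C in the dark, and fluorescence was read at ex 570 / em 585 nm. IC50 was obtained by nonlinear regression fitting.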

A549 [2] = assay: Antiproliferative activity against human A549 cells after 72 hrs by Alamarblue assay relative to control; conditions: A549, 72 h
HCT-116 [3] = assay: Antiproliferative activity against human HCT116 cells after 72 hrs by Alamarblue assay relative to control; conditions: HCT-116, 72 h
EBC-1 = assay: Antiproliferative activity against human EBC1 cells after 72 hrs by Alamarblue assay; conditions: EBC-1, 72 h
PC-3 [4] = assay: Antiproliferative activity against human PC3 cells after 72 hrs by Alamarblue assay; format: functional, cell-based; conditions: PC-3, 72 h; summary of the method: as §1
NCI-H460 = assay: Antiproliferative activity against human NCI-H460 cells after 72 hrs by Alamarblue assay; format: functional, cell-based; conditions: NCI-H460, 72 h; summary of the method: as §1
SGC-7901 [5] = assay: Antiproliferative activity against human SGC7901 cells after 72 hrs by Alamarblue assay relative to control; conditions: SGC-7901, 72 h
MKN-45 = assay: Antiproliferative activity against human MKN45 cells after 72 hrs by Alamarblue assay; conditions: MKN-45, 72 h
[6] = biological target: Serine/threonine-protein kinase B-raf (Homo sapiens) (UniProt P15056); assay: Inhibition of B-raf (unknown origin) at 50 uM
Serine/threonine-protein kinase B-raf (Homo sapiens), sequence (P15056 whole entry): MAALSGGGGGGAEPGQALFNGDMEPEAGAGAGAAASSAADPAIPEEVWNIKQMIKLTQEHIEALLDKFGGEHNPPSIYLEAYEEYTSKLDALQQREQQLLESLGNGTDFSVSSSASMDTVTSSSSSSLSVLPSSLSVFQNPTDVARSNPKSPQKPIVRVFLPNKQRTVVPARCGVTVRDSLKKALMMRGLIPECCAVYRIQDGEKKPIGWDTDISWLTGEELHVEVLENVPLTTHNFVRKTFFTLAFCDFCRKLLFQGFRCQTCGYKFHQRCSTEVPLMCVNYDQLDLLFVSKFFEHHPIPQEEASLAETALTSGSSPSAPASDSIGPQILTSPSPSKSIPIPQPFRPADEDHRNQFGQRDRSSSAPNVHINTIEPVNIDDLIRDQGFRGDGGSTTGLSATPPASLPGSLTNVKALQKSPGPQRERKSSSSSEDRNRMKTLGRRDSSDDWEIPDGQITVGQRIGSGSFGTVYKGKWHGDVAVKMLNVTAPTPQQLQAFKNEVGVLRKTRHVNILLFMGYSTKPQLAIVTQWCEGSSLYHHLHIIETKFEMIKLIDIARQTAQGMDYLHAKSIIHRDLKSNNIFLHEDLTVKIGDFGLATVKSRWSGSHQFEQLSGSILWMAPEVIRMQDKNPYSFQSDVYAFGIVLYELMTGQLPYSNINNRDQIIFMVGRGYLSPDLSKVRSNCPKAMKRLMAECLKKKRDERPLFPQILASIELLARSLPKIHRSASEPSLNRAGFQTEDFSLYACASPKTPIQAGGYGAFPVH

MCF7 [7] = assay: Antiproliferative activity against human MCF7 cells at 10 uM after 72 hrs by Alamarblue assay relative to control; format: functional; conditions: MCF7, 72 h, read-out: GI
Summary of the method: (§2)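 Single-concentration screen in cells kept at 37 °C and 5% CO2. Cells were plated in 10% FBS medium, then moved after 24 h to serum-free medium with 0.04% BSA. Compound exposure lasted 72 h. AlamarBlue was added for 1–4 h at 37 °C protected from light, and fluorescence was measured at ex 570 / em 585 nm.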

SGC-7901 [8] = assay: Antiproliferative activity against human SGC7901 cells at 10 uM after 72 hrs by Alamarblue assay relative to control; format: functional; conditions: SGC-7901, 72 h, read-out: GI; summary of the method: as §2
[9] = biological target: Hepatocyte growth factor receptor (Homo sapiens, UniProt P08581); assay: Inhibition of human GST-tagged c-MET using KKKSPGEYVNIEFG as substrate preincubated for 20 mins followed by [gamma-33P]ATP addition and measured after 2 hrs by filter-binding assay
Hepatocyte growth factor receptor, sequence (P08581 whole entry): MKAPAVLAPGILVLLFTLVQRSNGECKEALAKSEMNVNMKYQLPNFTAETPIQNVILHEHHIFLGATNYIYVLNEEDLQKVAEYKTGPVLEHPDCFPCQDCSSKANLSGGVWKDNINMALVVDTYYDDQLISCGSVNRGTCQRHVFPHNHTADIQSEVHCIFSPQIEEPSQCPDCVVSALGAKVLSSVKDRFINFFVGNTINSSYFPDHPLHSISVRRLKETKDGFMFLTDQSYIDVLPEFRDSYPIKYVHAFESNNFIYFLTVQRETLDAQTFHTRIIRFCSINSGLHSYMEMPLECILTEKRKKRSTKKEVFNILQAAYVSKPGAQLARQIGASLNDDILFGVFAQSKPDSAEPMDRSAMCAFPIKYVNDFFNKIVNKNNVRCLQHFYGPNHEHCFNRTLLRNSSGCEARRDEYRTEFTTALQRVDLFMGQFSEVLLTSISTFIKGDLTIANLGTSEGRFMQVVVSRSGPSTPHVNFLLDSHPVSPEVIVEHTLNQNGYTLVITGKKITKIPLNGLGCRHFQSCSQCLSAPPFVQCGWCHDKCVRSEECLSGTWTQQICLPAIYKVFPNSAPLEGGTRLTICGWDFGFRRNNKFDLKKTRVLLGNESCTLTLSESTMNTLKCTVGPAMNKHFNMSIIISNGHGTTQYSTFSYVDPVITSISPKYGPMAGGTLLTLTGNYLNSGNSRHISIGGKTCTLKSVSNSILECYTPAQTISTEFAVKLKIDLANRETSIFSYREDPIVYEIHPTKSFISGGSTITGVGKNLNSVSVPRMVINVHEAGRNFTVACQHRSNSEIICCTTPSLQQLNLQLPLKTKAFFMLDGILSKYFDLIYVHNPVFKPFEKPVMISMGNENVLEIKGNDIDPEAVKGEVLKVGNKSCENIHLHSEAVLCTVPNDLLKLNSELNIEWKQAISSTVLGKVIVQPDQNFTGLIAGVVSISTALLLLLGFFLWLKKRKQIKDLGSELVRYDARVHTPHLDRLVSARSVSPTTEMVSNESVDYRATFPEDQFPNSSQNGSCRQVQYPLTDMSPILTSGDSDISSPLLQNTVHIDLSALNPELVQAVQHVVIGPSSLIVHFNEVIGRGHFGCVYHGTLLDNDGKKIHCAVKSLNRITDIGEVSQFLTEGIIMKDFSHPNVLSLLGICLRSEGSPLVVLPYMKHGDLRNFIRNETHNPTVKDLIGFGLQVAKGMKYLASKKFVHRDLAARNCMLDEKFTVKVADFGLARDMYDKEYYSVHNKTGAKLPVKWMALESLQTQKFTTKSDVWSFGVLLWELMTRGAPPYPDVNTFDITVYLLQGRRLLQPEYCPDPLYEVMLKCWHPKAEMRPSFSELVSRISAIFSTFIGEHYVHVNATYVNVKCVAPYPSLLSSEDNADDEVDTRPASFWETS

[10] = biological target: Vascular endothelial growth factor receptor 2 (Homo sapiens, UniProt P35968); assay: Inhibition of KDR (unknown origin)
Vascular endothelial growth factor receptor 2, sequence (P35968 whole entry): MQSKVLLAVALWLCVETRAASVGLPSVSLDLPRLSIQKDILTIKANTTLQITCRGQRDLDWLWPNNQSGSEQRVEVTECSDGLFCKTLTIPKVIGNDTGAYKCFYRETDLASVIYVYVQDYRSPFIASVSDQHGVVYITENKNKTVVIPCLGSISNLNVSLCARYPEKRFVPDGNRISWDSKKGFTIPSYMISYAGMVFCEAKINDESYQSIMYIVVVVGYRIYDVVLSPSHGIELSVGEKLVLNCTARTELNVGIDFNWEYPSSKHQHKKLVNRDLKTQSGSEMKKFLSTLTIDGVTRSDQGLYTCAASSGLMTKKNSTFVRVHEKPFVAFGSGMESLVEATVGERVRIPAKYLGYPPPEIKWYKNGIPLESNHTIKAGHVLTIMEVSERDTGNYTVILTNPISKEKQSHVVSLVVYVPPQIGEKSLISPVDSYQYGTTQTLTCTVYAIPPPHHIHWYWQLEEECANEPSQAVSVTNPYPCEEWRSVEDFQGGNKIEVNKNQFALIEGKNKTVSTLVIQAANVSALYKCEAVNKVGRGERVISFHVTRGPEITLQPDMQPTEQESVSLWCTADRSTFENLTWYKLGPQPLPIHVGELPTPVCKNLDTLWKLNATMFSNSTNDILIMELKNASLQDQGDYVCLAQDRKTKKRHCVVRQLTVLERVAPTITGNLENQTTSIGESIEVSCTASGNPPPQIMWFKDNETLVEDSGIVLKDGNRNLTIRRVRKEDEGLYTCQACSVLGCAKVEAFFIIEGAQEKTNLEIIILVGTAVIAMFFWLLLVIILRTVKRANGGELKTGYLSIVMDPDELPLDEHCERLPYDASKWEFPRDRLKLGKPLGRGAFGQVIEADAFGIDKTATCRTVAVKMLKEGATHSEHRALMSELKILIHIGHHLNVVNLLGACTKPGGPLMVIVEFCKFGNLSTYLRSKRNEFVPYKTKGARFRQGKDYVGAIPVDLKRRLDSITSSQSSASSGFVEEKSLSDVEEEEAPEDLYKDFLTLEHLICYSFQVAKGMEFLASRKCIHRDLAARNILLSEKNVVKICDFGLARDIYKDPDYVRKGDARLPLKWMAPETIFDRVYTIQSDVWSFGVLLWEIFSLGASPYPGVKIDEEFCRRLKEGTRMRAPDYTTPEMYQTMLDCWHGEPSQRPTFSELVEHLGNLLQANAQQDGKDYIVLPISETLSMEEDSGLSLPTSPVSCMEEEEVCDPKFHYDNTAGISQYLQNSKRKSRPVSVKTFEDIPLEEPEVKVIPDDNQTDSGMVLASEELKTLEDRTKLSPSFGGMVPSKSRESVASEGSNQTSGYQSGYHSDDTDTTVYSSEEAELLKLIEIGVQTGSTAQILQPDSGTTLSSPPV

HCT-116 [11] = assay: Antiproliferative activity against human HCT116 cells at 10 uM after 72 hrs by Alamarblue assay relative to control; format: functional; conditions: HCT-116, 72 h, read-out: GI; summary of the method: as §2
PC-3 [12] = assay: Antiproliferative activity against human PC3 cells at 10 uM after 72 hrs by Alamarblue assay relative to control; format: functional; conditions: PC-3, 72 h, read-out: GI; summary of the method: as §2
A549 [13] = assay: Antiproliferative activity against human A549 cells at 10 uM after 72 hrs by Alamarblue assay relative to control; format: functional; conditions: A549, 72 h, read-out: GI; summary of the method: as §2

SMILES: C[C@@H](Oc1cc(-c2cnn(C3CCNCC3)c2)cnc1N)c1c(Cl)ccc(F)c1Cl [CRIZOTINIB]
- IC50 (MCF7 [1]): 45 nM
- IC50 (COLO 205): 2450 nM
- IC50 (A549 [2]): 134 nM
- IC50 (HCT-116 [3]): 254 nM
- IC50 (EBC-1): 13 nM
- IC50 (PC-3 [4]): 9790 nM
- IC50 (NCI-H460): 2240 nM
- IC50 (SGC-7901 [5]): 321 nM
- IC50 (MKN-45): 22 nM

SMILES: COc1ccc2c(OCc3nnc4sc(-c5cc6ccccc6[nH]5)nn34)ccnc2c1
- IC50 (COLO 205): 2240 nM
- IC50 (EBC-1): 506 nM
- IC50 (PC-3 [4]): 2970 nM
- IC50 (NCI-H460): 2060 nM
- IC50 (MKN-45): 1170 nM

SMILES: Fc1ccccc1-c1cn2c(COc3ccc4c(c3)OCO4)nnc2s1
- inhibition of growth at 10 µM (MCF7 [7]): 45.4%
- inhibition of growth at 10 µM (SGC-7901 [8]): 12.4%
- inhibition of growth at 10 µM (HCT-116 [11]): 4.73%
- inhibition of growth at 10 µM (PC-3 [12]): 19.4%
- inhibition of growth at 10 µM (A549 [13]): 20.1%

SMILES: COc1ccc(Cc2nnc3sc(-c4ccccc4OC)nn23)cc1
- inhibition of growth at 10 µM (MCF7 [7]): 35.7%
- inhibition of growth at 10 µM (SGC-7901 [8]): 15.5%
- inhibition of growth at 10 µM (HCT-116 [11]): 8.2%
- inhibition of growth at 10 µM (PC-3 [12]): 57.7%
- inhibition of growth at 10 µM (A549 [13]): 10.4%

Second part, led by results:

- inhibition [6]: 17.8%
- IC50 [9]: 190 nM
- IC50 [10]: 3330 nM
SMILES: COc1ccc(Cc2nnc3sc(-c4cc5ccccc5[nH]4)nn23)cc1
- inhibition of growth at 10 µM (MCF7 [7]): 14.9%
- inhibition of growth at 10 µM (SGC-7901 [8]): 12.3%
- inhibition of growth at 10 µM (HCT-116 [11]): 0.64%
- inhibition of growth at 10 µM (PC-3 [12]): 55.1%
- inhibition of growth at 10 µM (A549 [13]): 6.08%

- IC50 (MKN-45): 1020 nM
SMILES: COc1ccc2c(OCc3nnc4sc(-c5ccc6[nH]cnc6c5)nn34)ccnc2c1
- IC50 (EBC-1): 3170 nM
